This is an account of results in PubChem BioAssay AID602407 (Southern Research Specialized Biocontainment Screening …, 2012).

Active and inactive are the calls of the source.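 How the source made its calls: active means inhibition of 30% or more at any tested concentration; inactive means the rest.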

Sequence of Cytosol aminopeptidase (Homo sapiens) (P28838 whole entry, looked up): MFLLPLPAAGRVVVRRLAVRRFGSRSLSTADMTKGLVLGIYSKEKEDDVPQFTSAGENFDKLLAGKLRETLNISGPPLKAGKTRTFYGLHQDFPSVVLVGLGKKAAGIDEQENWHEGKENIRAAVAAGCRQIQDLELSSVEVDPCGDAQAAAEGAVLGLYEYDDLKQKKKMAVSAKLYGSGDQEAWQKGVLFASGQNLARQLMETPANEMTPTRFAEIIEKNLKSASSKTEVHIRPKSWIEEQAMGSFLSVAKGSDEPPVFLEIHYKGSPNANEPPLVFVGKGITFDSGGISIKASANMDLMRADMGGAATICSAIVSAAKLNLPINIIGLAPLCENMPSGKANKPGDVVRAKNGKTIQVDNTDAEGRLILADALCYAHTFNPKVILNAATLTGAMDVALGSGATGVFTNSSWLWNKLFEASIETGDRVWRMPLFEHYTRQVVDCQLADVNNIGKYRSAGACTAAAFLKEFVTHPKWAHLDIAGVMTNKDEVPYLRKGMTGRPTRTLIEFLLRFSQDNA

The target of the first assay is Cytosol aminopeptidase (Homo sapiens) (UniProt P28838). Nature of the assay: human M17 leucine aminopeptidase inhibitors, dose response, counter-screen for PfM17LAP inhibitor project, biochemical, QFRET fluorogenic substrate (AID 602407). Conditions: recombinant human M17LAP, H-Leu-NHMec fluorogenic cleavage. In outline: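 system = recombinant human M17LAP enzyme | dosing = ten twofold steps from 100 µM, 2% DMSO | times = 90 min reaction, room temperature | technique = fluorescence of released NHMec, excitation 370 nm, emission 460 nm | read-out basis = % inhibition and IC50 from constrained four-parameter fit | controls = full reaction and enzyme-free controls | replicates = triplicates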
One may read the IC50 as the concentration at which inhibition is half-maximal. Regarding `CCCOc1ccc(CC(=O)NO)cc1`, the IC50 is 0.49 µM.

Regarding `O=C(NO)c1ccc2ccccc2c1`, the IC50 was 8.38 µM.

On to `CCCCOc1cccc(CC(=O)NO)c1`, for which the IC50 is 2.77 µM.

As to `CCC(C)Oc1ccc(CC(=O)NO)cc1` (stereo not drawn), the IC50 was 0.38 µM.

For the molecule `CCCCOc1ccc(C(C)C(=O)NO)cc1` (stereo not drawn), the IC50 was 0.53 µM.

Still in this assay, the particulars now being: recombinant human M17LAP, H-Leu-NHMec fluorogenic cleavage; at 100 µM (top of the series).
As to `CCCOc1ccc(CC(=O)O)cc1`, the inhibition entry was “inactive”.

For `CCCCOc1ccc(C(C)(C)C(=O)O)cc1`, the inhibition entry was “inactive”.

Regarding `CCCCOc1ccc(CN(O)C(=O)c2ccccc2)cc1`, the inhibition result is “inactive”.

Take `CN(C)CCOc1ccc(CC(=O)O)cc1`: the inhibition entry is “inactive”.

In the case of `CCCCOc1cccc(CC(=O)OC)c1`, the inhibition result was “inactive”.

On to `CCCCOc1ccc(CN(O)C(C)=O)cc1`, for which the inhibition result was “inactive”.

For `CCCCOc1ccc(C(C)C(=O)OC)cc1` (stereo not drawn), the inhibition result is “inactive”.

With `CCCCOc1ccc(C(C)(C)C(=O)NO)cc1`, the inhibition result is “inactive”.
